ChEMBL document CHEMBL1944574, “Inhibition of monoamine oxidase by selected C6-substituted chromone derivatives” (Eur J Med Chem, 2012)

What was measured:
[1] = target: T1, Amine oxidase [flavin-containing] A (Homo sapiens, UniProt P21397); experiment: Inhibition of recombinant human monoamine oxidase A expressed in insect microsomes using kynuramine as substrate after 20 mins by fluorescence spectrophotometry; set-up: species or system Microsome
T1 sequence (P21397 whole entry): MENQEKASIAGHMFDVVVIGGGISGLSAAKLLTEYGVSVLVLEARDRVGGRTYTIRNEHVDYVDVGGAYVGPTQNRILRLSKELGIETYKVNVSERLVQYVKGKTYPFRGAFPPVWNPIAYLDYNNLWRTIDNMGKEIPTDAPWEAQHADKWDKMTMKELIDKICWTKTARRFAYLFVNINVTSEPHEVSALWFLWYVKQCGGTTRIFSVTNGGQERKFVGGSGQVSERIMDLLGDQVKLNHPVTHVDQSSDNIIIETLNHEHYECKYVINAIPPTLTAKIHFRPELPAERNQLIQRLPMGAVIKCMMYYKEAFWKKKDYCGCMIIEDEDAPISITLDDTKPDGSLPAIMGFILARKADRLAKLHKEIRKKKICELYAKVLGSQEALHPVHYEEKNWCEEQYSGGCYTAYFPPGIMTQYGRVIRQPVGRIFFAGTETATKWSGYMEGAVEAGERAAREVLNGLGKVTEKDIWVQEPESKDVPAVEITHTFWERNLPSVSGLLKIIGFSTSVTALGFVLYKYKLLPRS
Method in brief: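 Enzyme source: insect-cell microsomes with recombinant human MAO-A or MAO-B at 0.0075 mg protein/mL, with kynuramine as substrate. Buffer was potassium phosphate 100 mM, pH 7.4, made isotonic with 20.2 mM KCl. Six inhibitor concentrations (0–100 µM) spanned at least 3 log units. Incubation was 20 min at 37 °C, then stopped with 2 N NaOH. 4-Hydroxyquinoline was read by fluorescence ([…] nm as printed) against a 0.047–1.56 µM standard curve. IC50 came from sigmoidal fits of initial rate versus log inhibitor, in triplicate, mean ± SD.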

[2] = target: T2, Amine oxidase [flavin-containing] B (Homo sapiens, UniProt P27338); experiment: Inhibition of recombinant human monoamine oxidase B expressed in insect microsomes using kynuramine as substrate after 20 mins by fluorescence spectrophotometry; set-up: species or system Microsome
T2 sequence (P27338 whole entry): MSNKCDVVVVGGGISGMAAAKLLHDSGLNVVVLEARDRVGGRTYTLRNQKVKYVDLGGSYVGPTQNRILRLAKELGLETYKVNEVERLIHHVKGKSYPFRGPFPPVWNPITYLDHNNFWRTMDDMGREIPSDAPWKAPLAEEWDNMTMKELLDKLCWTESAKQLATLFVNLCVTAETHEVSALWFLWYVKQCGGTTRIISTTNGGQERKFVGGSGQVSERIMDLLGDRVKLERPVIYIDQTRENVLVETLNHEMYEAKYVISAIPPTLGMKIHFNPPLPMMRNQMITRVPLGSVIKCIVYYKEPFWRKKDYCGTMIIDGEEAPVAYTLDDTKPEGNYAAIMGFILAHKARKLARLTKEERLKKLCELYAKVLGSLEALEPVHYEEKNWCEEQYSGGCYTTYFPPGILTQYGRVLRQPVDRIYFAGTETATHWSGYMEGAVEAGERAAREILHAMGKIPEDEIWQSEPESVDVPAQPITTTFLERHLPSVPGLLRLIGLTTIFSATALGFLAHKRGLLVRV
Method in brief: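 Enzyme source: insect-cell microsomes with recombinant human MAO-A or MAO-B at 0.0075 mg protein/mL, with kynuramine as substrate. Six inhibitor concentrations (0–100 µM) spanned at least 3 log units. Incubation was 20 min at 37 °C, then stopped with 2 N NaOH. IC50 came from sigmoidal fits of initial rate versus log inhibitor, in triplicate, mean ± SD.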

[3] = species: Homo sapiens; experiment: Selectivity index, ratio of IC50 for recombinant human monoamine oxidase A to IC50 for recombinant human monoamine oxidase B
[4] = target: T2, Amine oxidase [flavin-containing] B; experiment: Competitive inhibition of recombinant human monoamine oxidase B at 0.064 uM preincubated for 15 to 60 mins before kynuramine substrate addition measured after 15 mins by Lineweaver-Burk plot analysis; conditions: 0.25 h
[5] = target: T1, Amine oxidase [flavin-containing] A; experiment: Competitive inhibition of recombinant human monoamine oxidase A at 0.190 uM preincubated for 15 to 60 mins before kynuramine substrate addition measured after 15 mins; conditions: 0.25 h, 0.19 µM

Row | SMILES | IC50 [1] [nM] | IC50 [2] [nM] | Ratio IC50 [3] | inhibition (INH) [4] | inhibition (INH) [5]
1 | O=c1ccoc2ccc(OCc3cccc(F)c3)cc12 | 1230 | 13 | 95 |  | 
2 | O=c1ccoc2ccc(OCCc3ccccc3)cc12 | 3120 | 21 | 149 |  | 
3 | Cc1cccc(COc2ccc3occc(=O)c3c2)c1 | 1130 | 19 | 59 |  | 
4 | Cc1ccc(COc2ccc3occc(=O)c3c2)cc1 | 3490 | 6 | 582 |  | 
5 | O=c1ccoc2ccc(OCc3cccc(Cl)c3)cc12 | 424 | 3.6 | 118 |  | 
6 | O=c1ccoc2ccc(OCCCc3ccccc3)cc12 | 1910 | 57 | 34 |  | 
7 | O=c1ccoc2ccc(OCCc3ccc(Br)cc3)cc12 | 480 | 27 | 18 |  | 
8 | O=c1ccoc2ccc(OCc3ccc(C(F)(F)F)cc3)cc12 | 879 | 2 | 440 |  | 
9 | O=c1ccoc2ccc(OCc3cccc(Br)c3)cc12 | 386 | 2 | 193 |  | 
10 | O=c1ccoc2ccc(OCc3ccccc3)cc12 | 3300 | 53 | 62 |  | 

The next molecules have a lower IC50 [1] than those just listed; values first:

Row | IC50 [1] [nM] | IC50 [2] [nM] | Ratio IC50 [3] | inhibition (INH) [4] | inhibition (INH) [5] | SMILES
11 | 322 |  |  |  |  | O=c1ccoc2ccc(OCc3ccc(F)cc3)cc12
12 | 255 | 76 | 3 |  |  | N#Cc1cccc(COc2ccc3occc(=O)c3c2)c1
13 | 175 | 22 | 8 |  |  | N#Cc1ccc(COc2ccc3occc(=O)c3c2)cc1
14 | 106 |  |  |  |  | O=c1ccoc2ccc(OCc3ccc(Cl)cc3)cc12
15 | 95 | 3.3 | 29 | Active | Active | O=c1ccoc2ccc(OCc3ccc(Br)cc3)cc12
